How the values were obtained:
COLO 205 = assay: Growth inhibitory activity was determined against COLO 205 cancer cell line colon cancer; assay type: functional, Homo sapiens; conditions: Homo sapiens, COLO 205
Method in brief: (§1)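 NCI 60 human tumour cell line screen run at the National Cancer Institute. Cell growth and viability read with the protein stain sulforhodamine B, which binds basic amino acids of cells left attached after washing. […] MG MID is the mean GI50 calculated over all panels.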

NCI/ADR-RES = assay: Growth inhibitory activity was determined against NCI/ADR-RES cancer cell line of Breast cancer; assay type: functional, Homo sapiens; conditions: Homo sapiens, NCI/ADR-RES; method in brief: as §1
SN12C [1] = assay: Growth inhibitory activity was determined against SN12C cancer cell line of renal cancer; assay type: functional; conditions: Homo sapiens; method in brief: as §1
T47D = assay: Growth inhibitory activity was determined against T-47D cancer cell line of Breast cancer; assay type: functional, Homo sapiens; conditions: Homo sapiens, T47D; method in brief: as §1
HCC 2998 = assay: Growth inhibitory activity was determined against HCC2998 cancer cell line colon cancer; assay type: functional, Homo sapiens; conditions: Homo sapiens, HCC 2998; method in brief: as §1
[2] = target: Receptor-type tyrosine-protein phosphatase C, CD45 (Homo sapiens) (UniProt P08575); assay: Inhibitory activity tested against human CD45 receptor-type tyrosine-protein phosphatase C
[3] = target: T1, M-phase inducer phosphatase 1 (Homo sapiens) (UniProt P30304); assay: (§2) Inhibitory activity tested against cell division cycle 25A (assay using p-nitro phenyl phosphate (pNPP) as substrate)
T1 sequence (whole entry): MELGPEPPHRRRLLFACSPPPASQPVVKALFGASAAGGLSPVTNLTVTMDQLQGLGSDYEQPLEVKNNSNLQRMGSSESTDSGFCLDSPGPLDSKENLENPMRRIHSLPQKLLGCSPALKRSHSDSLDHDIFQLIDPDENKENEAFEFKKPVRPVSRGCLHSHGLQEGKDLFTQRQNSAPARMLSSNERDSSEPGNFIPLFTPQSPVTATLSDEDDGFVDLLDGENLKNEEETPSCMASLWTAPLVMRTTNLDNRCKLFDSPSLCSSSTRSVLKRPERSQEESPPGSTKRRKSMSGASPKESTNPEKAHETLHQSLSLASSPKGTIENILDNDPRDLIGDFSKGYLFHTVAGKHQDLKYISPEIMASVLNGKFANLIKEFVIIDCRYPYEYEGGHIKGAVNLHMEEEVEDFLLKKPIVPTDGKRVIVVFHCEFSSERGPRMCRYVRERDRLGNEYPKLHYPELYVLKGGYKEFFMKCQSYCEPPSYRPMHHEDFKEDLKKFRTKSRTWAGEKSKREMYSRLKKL

[4] = target: T1, M-phase inducer phosphatase 1 (Homo sapiens); assay: (§3) Inhibitory activity tested against cell division cycle 25A (assay using fluorescein diphosphate (FDP) as substrate)
Method in brief: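 Recombinant human GST-Cdc25A fusion protein, each batch calibrated so that FDP was dephosphorylated linearly over 20 min. Fluorescein diphosphate was the substrate. Reactions ran 15 min at 25 °C in the dark and were stopped with sodium orthovanadate. Fluorescein monophosphate was read at 485 nm excitation and 530 nm emission. IC50 came from at least two independent runs, each in triplicate.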

A549 = assay: Growth inhibitory activity was determined against A549/ATCC cancer cell line of non-small cell lung cancer; assay type: functional, Homo sapiens; conditions: Homo sapiens, A549; method in brief: as §1
OVCAR-3 [5] = assay: Growth inhibitory activity was determined against OVCAR-3 cancer cell line of Ovarian cancer; assay type: functional; conditions: Homo sapiens; method in brief: as §1
PC-3 = assay: Growth inhibitory activity was determined against PC-3 cancer cell line of Prostate cancer; assay type: functional; conditions: Homo sapiens; method in brief: as §1
BT-549 (Homo sapiens) = assay: Growth inhibitory activity was determined against BT-549 cancer cell line of Breast cancer; conditions: Homo sapiens, BT-549
SK-MEL-5 = assay: Growth inhibitory activity was determined against SK-MEL-5 cancer cell line of melanoma; assay type: functional, Homo sapiens; conditions: Homo sapiens, SK-MEL-5; method in brief: as §1
SF-539 = assay: Growth inhibitory activity was determined against SF-539 cancer cell line of CNS cancer; assay type: functional; conditions: Homo sapiens; method in brief: as §1
OVCAR-8 [6] = assay: Growth inhibitory activity was determined against OVCAR-8 cancer cell line of Ovarian cancer; assay type: functional; conditions: Homo sapiens; method in brief: as §1
NCI-H23 = assay: Growth inhibitory activity was determined against NCI-H23 cancer cell line of non-small cell lung cancer; assay type: functional, Homo sapiens; conditions: Homo sapiens, NCI-H23; method in brief: as §1
786-0 [7] = assay: Growth inhibitory activity was determined against 786-0 cancer cell line of renal cancer; assay type: functional; conditions: Homo sapiens; method in brief: as §1
LOX IMVI = assay: Growth inhibitory activity was determined against LOX IMVI cancer cell line of melanoma; assay type: functional, Homo sapiens; conditions: Homo sapiens, LOX IMVI; method in brief: as §1
U-251 = assay: Growth inhibitory activity was determined against U-251 cancer cell line of CNS cancer; assay type: functional; conditions: Homo sapiens; method in brief: as §1
UO-31 [8] = assay: Growth inhibitory activity was determined against UO-31 cancer cell line of renal cancer; assay type: functional; conditions: Homo sapiens; method in brief: as §1
HT-29 [9] = assay: Growth inhibitory activity was determined against HT-29 cancer cell line colon cancer; assay type: functional, Homo sapiens; conditions: Homo sapiens, HT-29; method in brief: as §1
OVCAR-8 [10] = assay: Growth inhibitory activity was determined against OVCAR-8 cancer cell lines of Ovarian cancer; assay type: functional; conditions: Homo sapiens; method in brief: as §1
SF-268 = assay: Growth inhibitory activity was determined against SF-268 cancer cell line of CNS cancer; assay type: functional; conditions: Homo sapiens; method in brief: as §1
OVCAR-3 [11] = assay: Growth inhibitory activity was determined against OVCAR-3 cancer cell lines of Ovarian cancer; assay type: functional; conditions: Homo sapiens; method in brief: as §1
NCI-H522 = assay: Growth inhibitory activity was determined against NCI-H522 cancer cell line of non-small cell lung cancer; assay type: functional; conditions: Homo sapiens; method in brief: as §1
HT-29 [12] = assay: Inhibition of colon cancer in HT-29 cancer cell lines; assay type: functional; conditions: Homo sapiens
Method in brief: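 Soft agar clonogenic assay of anchorage-independent growth, using HT-29 colon and A549 lung adenocarcinoma cells. The value is the compound concentration that cut colony number to 50% of control.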

UO-31 [13] = assay: Growth inhibitory activity was determined against UO-31 cancer cell line of Renal cancer; assay type: functional; conditions: Homo sapiens; method in brief: as §1
786-0 [14] = assay: Growth inhibitory activity was determined against 786-0 cancer cell line of Renal cancer; assay type: functional; conditions: Homo sapiens; method in brief: as §1
SN12C [15] = assay: Growth inhibitory activity was determined against SN12C cancer cell line of Renal cancer; assay type: functional; conditions: Homo sapiens; method in brief: as §1
[16] = target: T2, M-phase inducer phosphatase 1 (Homo sapiens, UniProt P30304); assay: as §2
T2 sequence (P30304 whole entry): T1 sequence (whole entry)

[17] = target: T2, M-phase inducer phosphatase 1; assay: as §3
Method in brief: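 Recombinant human GST-Cdc25A fusion protein, each batch calibrated so that FDP was dephosphorylated linearly over 20 min. Fluorescein diphosphate was the substrate. Reactions ran 15 min at 25 °C in the dark and were stopped with sodium orthovanadate. IC50 came from at least two independent runs, each in triplicate.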

[18] = target: Receptor-type tyrosine-protein phosphatase C, CD45 (Homo sapiens) (UniProt P08575); assay: Inhibitory activity tested against human CD45 (receptor-type tyrosine-protein phosphatase C)
[19] = target: T3, Receptor-type tyrosine-protein phosphatase C (Homo sapiens, UniProt P08575); assay: Inhibitory activity tested against Human CD45 Phosphatase (assay using p-nitrophenyl phosphate (pNPP) as substrate)
T3 sequence (P08575 whole entry): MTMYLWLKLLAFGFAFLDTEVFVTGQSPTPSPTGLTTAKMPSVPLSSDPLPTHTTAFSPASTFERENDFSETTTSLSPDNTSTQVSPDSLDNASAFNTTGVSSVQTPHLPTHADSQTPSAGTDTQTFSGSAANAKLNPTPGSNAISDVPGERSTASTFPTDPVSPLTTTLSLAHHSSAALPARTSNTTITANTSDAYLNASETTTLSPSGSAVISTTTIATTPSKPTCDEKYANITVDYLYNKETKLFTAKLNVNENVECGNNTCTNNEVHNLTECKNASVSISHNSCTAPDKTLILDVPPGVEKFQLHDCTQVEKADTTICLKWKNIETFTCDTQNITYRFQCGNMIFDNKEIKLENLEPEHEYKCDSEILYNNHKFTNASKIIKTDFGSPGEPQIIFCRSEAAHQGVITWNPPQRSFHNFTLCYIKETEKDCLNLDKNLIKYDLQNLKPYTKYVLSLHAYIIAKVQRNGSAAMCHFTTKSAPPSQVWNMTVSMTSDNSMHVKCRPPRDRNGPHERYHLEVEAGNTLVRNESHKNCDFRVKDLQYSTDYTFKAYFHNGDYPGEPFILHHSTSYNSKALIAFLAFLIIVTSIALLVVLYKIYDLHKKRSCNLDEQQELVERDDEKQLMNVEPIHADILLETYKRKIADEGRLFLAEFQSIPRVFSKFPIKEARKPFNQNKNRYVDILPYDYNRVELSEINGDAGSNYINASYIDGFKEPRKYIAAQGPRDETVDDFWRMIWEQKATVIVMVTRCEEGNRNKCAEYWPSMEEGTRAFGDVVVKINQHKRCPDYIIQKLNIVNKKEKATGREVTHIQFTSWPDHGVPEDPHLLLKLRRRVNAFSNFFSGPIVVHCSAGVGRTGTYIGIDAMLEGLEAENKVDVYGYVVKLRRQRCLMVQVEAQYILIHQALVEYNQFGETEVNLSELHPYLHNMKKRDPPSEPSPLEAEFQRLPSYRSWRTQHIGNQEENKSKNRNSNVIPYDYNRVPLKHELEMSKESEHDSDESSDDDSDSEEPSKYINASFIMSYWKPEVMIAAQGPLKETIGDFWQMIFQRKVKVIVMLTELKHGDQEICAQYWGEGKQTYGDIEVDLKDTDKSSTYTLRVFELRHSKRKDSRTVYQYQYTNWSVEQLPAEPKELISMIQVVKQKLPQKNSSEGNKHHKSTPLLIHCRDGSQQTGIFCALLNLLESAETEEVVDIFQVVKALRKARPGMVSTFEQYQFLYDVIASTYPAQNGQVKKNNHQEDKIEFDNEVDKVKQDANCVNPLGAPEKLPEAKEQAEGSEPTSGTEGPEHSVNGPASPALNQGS

Row | SMILES | GI50 (COLO 205) [µM] | GI50 (NCI/ADR-RES) [µM] | GI50 (SN12C [1]) [µM] | GI50 (T47D) [µM] | GI50 (HCC 2998) [µM] | GI50 (A549) [µM] | GI50 (OVCAR-3 [5]) [µM] | GI50 (PC-3) [µM] | GI50 (BT-549 (Homo sapiens)) [µM] | GI50 (SK-MEL-5) [µM] | GI50 (SF-539) [µM] | GI50 (OVCAR-8 [6]) [µM] | GI50 (NCI-H23) [µM] | GI50 (786-0 [7]) [µM] | GI50 (LOX IMVI) [µM] | GI50 (U-251) [µM] | GI50 (UO-31 [8]) [µM] | GI50 (HT-29 [9]) [µM] | GI50 (SF-268) [µM] | GI50 (NCI-H522) [µM] | further results
1 | C=C(CCCCC#N)[C@H]1CC[C@]2(C)[C@@H]([C@H](C)CCCC(C)C)CC[C@H]2[C@@H]1CC(=O)O | 5.1 | 5.66 | 6.9 | 8.39 | 6.33 | 5.21 | 6.64 | 7.36 | 5.62 | 5.98 | 4.5 | 4.78 | 5.12 | 11.5 | 4.92 | 6.49 | 9.41 | 7.77 |  |  | IC50 [2]: 12.2 µM; IC50 [3]: 8.3 µM; IC50 [4]: 2.2 µM
2 | CC(C)CCCC(C)[C@H]1CC[C@H]2[C@H](CC(=O)O)[C@@H]([C@@]3(C)CC[C@@H](CC#N)O3)CC[C@]12C (stereo not given in full) | 5.26 | 5.44 | 5.4 | 8.41 | 5.1 | 8.25 |  | 7.77 | 5.05 | 10.8 | 19.5 |  | 5.75 | 9.23 | 6.23 | 6.01 | 15.3 | 5.52 | 2.86 | 0.94 | GI50 (OVCAR-8 [10]): 4.76 µM; GI50 (OVCAR-3 [11]): 5.66 µM
3 | CC(C)CCC[C@@H](C)[C@H]1CC[C@H]2[C@@H]3CC(=O)O[C@](C)(CCCCC#N)[C@H]3CC[C@]12C | 4.75 |  |  | 4.92 | 4.71 | 5.51 | 4.73 | 5.51 | 5.89 | 5.1 | 5.17 | 5.19 | 5.63 |  | 5.35 | 5.04 |  |  | > 25 | > 25 | GI50 (HT-29 [12]): 4.05 µM; GI50 (UO-31 [13]): 0.47 µM; GI50 (786-0 [14]): 4.3 µM; GI50 (SN12C [15]): 4.38 µM
4 | CC(C)CCC[C@@H](C)[C@H]1CC[C@H]2[C@@H]3CC(=O)O[C@](C)(CCCCC(=O)O)[C@H]3CC[C@]12C | 6.13 | 5.55 | 8.3 | 7.3 | 4.43 | 8.3 |  | 7.21 | 4.19 | 9.69 | 14.6 |  | 4.92 | 8.44 |  | 6.28 | 11 | 7.76 | > 25 | > 25 | GI50 (OVCAR-8 [10]): 5.13 µM; GI50 (OVCAR-3 [11]): 5.78 µM; IC50 [16]: 11.6 µM; IC50 [17]: 5.1 µM; IC50 [18]: > 100 µM
5 | CC(C)CCC[C@@H](C)[C@H]1CC[C@H]2[C@@H]3CC[C@H]4C[C@@H](OC(=S)S)CC[C@]4(C)[C@H]3CC[C@]12C |  |  |  |  |  |  |  |  |  |  |  |  |  |  |  |  |  |  |  |  | IC50 [16]: 11.7 µM; IC50 [17]: 1.1 µM; IC50 [19]: > 100 µM

Reference: ChEMBL document CHEMBL1134845, “Syntheses and biological activities of a novel group of steroidal derived inhibitors for human Cdc25A protein phosphatase” (J Med Chem, 2001)
